Assay outcomes: PubChem BioAssay, several laboratories
An excerpt weighted towards active compounds, which were near 4.5% of everything screened.
PHOSPHO1 inh: PHOSPHO1 (human) inhibition; Q8TCT1; recombinant PHOSPHO1, absorbance phosphatase assay; inhibition, % at 13.3 µM; 290,000 tested, 1.1% active; in the data active = inhibition above about 60%
MrgX1 antag: antagonists of human MrgX1 receptor | Q96LB2 | MRGX1-HEK293 calcium flux, Fluo-4, BAM8-22 antagonism; active compounds read low | B-score at 10 µM | 310,000 tested, 1.3% active | AID 588676;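 active = calcium-response B-score plate-corrected more than 3 library SD below zero, starting fluorescence within 5 deviations, no agonist response on first addition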;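 note: peak minus trough fluorescence over baseline after final BAM8-22 challenge near maximal dose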
Target sequence (Q96LB2 whole entry, looked up): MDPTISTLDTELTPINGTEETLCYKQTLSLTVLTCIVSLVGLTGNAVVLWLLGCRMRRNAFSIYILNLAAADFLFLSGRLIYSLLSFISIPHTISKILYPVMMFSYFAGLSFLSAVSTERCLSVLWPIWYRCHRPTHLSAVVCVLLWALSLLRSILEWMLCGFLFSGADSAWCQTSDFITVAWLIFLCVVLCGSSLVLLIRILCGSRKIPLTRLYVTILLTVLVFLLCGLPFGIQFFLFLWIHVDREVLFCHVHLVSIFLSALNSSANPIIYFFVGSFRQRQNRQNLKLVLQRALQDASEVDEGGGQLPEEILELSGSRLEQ
RGS4 act: potentiators or activators of RGS4; HEK293 M3R/inducible RGS4, carbachol calcium flux Fluo4; active compounds read low; B-score at 10 µM; 310,000 tested, 0.92% active; AID 463111;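 active = B-score of the integrated calcium signal more than 4 SD below the library mean, with starting fluorescence not abnormally high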;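 note: negative B-score means reduced calcium response which marks RGS4 activation or potentiation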
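Reagent: ECmax carbachol challenge; Test system: M3R-expressing HEK293 line, RGS4 induced by doxycycline; Schedule: overnight RGS4 induction, 30 min dye load 37 °C, 20 min compound RT; Detection: calcium dye Fluo4 fluorescence; Read-out: Agonist-evoked peak-minus-minimum fluorescence over baseline, integrated ratio, B score.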
MrgX1 agonist: agonists of human MrgX1 receptor; B-score at 10 µM; MrgX1-HEK293 cells, Fluo-4 calcium fluorescence, agonist mode; active compounds read high; 310,000 tested, 0.44% active;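 active = calcium response B-score plate-corrected fluorescence ratio at least 3 library SD, with starting fluorescence B-score inside 5 SD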
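Test system: Stable human MrgX1 HEK293 cell line | Schedule: Overnight plating before 1 h dye loading | Read-out basis: Baseline-normalised fluorescence change ratio, B-scored | Detection: Kinetic calcium dye fluorescence, Fluo-4 NW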
MrgX1 allo act: human MrgX1 positive allosteric modulation, primary screen | MrgX1-HEK293, Fluo-4 calcium flux, FDSS; active compounds read high | AID 588675 | Q96LB2 | B-score at 10 µM | 310,000 tested, 0.63% active;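 active = plate-corrected calcium response at least 3 library SD above typical, normal starting fluorescence, not activating the receptor alone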;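 note: compound read alongside a low EC10 to EC30 dose of BAM8-22 agonist; peak minus trough fluorescence over baseline measured at the second addition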
RGS4 block: inhibitors of human RGS4; 310,000 tested, 0.45% active; HEK293 M3R/RGS4 inducible, Fluo-4 calcium flux; active compounds read high; triggered by carbachol at its EC20; B-score at 10 µM; P49798; AID 463165;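 active = B-score, a plate-corrected calcium signal, over three deviations above library mean, with baseline fluorescence within five deviations of library mean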;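 note: RGS4 expression induced by doxycycline in cells with stable M3 receptor; B-score is computed from the integrated fluorescence ratio over baseline after carbachol; higher B-score means a larger calcium signal and so more RGS4 inhibition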
Target sequence (P49798 whole entry, looked up): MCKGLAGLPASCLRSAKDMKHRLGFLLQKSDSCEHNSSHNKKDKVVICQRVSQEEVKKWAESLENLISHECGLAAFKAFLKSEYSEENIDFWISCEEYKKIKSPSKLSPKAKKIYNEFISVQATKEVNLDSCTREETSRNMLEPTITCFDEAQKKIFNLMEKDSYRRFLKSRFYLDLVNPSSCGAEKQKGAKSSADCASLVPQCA
MrgX1 allo conf: human MrgX1 positive allosteric modulation, re-confirmation | MrgX1-HEK293, Fluo-4 calcium fluorescence, FDSS | activation (ratio percentage), % at 10 µM | 1,200 tested, 13% active | shares compounds with MrgX1 allo act;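 active = ratio at least 3 SD above the weak peptide control, stable starting fluorescence, no direct agonism earlier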;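 note: compound followed by low BAM8-22 agonist challenge near EC20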
MrgX1 ant reconf: confirmation of human MrgX1 receptor antagonists | 2,300 tested, 19% active | shares compounds with MrgX1 antag | MrgX1-HEK293, BAM8-22 calcium flux, Fluo-4; active compounds read low | remaining BAM8-22 calcium response % of control (active compounds read low), % at 10 µM;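 active = remaining agonist calcium response no higher than 100% minus 3 SD of agonist-only control wells, with starting fluorescence near control levels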;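 note: agonist BAM8-22 given at a near maximal EC90 to ECmax level; peak minus minimum fluorescence divided by baseline after agonist addition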
HEK293 Ca flux: activity in parental HEK293 cells lacking MrgX1; shares compounds with MrgX1 antag; Fluo-4 calcium fluorescence, FDSS; fluorescence ratio F(max-min)/F0 at 10 µM; 4,000 tested, 2% active; AID 624111;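 active = duplicate-averaged calcium fluorescence ratio at least three times the standard deviation of buffer wells, a nonspecific response in parental cells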
HEK293 Ca counter: MrgX1 allosteric activator counter-screen hit in parental HEK293 cells; fluorescence ratio F(max-min)/F0 at 10 µM; AID 624114; 4,000 tested, 0.4% active; shares compounds with MrgX1 antag; parental HEK293 calcium flux, Fluo-4 fluorescence ratio; active compounds read high;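 active = calcium fluorescence ratio, averaged over duplicates, at least 3 SD of the buffer-well ratio, meaning a nonspecific response in receptor-free cells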;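 note: untransfected parental HEK293 lacking MrgX1 used as counterscreen for MrgX1 allosteric activators; fluorescence change taken during the second addition on a kinetic imager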
HEK293 Ca cntr2: MrgX1 activator counter-screen hit in parental HEK293 cells. shares compounds with MrgX1 antag. AID 624115. fluorescence ratio F(max-min)/F0 at 10 µM. Fluo-4 calcium fluorescence (FDSS); active compounds read high. 4,000 tested, 8.7% active;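 active = calcium fluorescence ratio at least three times the spread of buffer wells, meaning a non-specific response in parental cells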
Active calls of the source: *; i = inactive; . = no result given.

SMILES	PHOSPHO1 inh	MrgX1 antag	RGS4 act	MrgX1 agonist	MrgX1 allo act	RGS4 block	MrgX1 allo conf	HEK293 Ca flux	HEK293 Ca counter	HEK293 Ca cntr2	others
CCc1cc2cc(C)ccc2nc1SCC(=O)N1CCN(C(=O)c2ccco2)CC1	14	i	.	i	11*	.	i	i	i	i
CC(C)(CNC(=O)c1ccccc1NS(C)(=O)=O)N1CCCCC1	14	i	i	i	i	i	.	.	.	.
O=C(Oc1ccnc2cc(Cl)ccc12)N1CCCCCC1	-18	i	i	i	15*	i	i	i	i	i
Cc1ccc(-c2nnc(CN3CCCCC3C)o2)cc1 (stereo not drawn)	14	i	i	i	i	i	.	.	.	.
CC(=O)c1c(C)[nH]c(C(=O)COC(=O)c2cc(S(=O)(=O)N(C)c3ccccc3)ccc2Cl)c1C	-12	i	i	i	i	i	.	.	.	.
CCc1nnc(NC(=O)CSc2nc3cccnc3n2C2CCCCC2)s1	-3	i	i	i	i	i	.	.	.	.
Cc1cc(C)c(C)c(S(=O)(=O)N2CCN(CC(=O)c3c(N)n(Cc4ccccc4)c(=O)n(C)c3=O)CC2)c1C	-9	i	i	i	i	i	.	.	.	.
CC(CNC(=O)CN1C(=O)c2cccnc2Oc2ccc(Cl)cc21)c1ccccc1 (stereo not drawn)	22	i	i	i	12*	i	i	i	i	i
CCn1c(=S)[nH]c2cc(C(=O)OC)ccc2c1=O	3	i	i	i	8.1*	i	i	i	i	i
Cc1cccc(OCC(=O)Nc2cc(S(=O)(=O)N3CCCCC3)ccc2N2CCN(C)CC2)c1	36	i	i	i	16*	i	i	i	i	i
COc1ccc(C(C)=O)cc1Cn1cnc2c(cnn2C)c1=O	-13	i	i	i	11*	i	i	i	i	i
CCOC(=O)c1nn(-c2ccc(F)cc2)cc1O	33	i	i	i	8.4*	i	i	i	i	i
Cn1c(N2CCN(C(=O)NC34CC5CC(CC(C5)C3)C4)CC2)nc2ccccc21	20	i	i	i	i	i	.	.	.	.
CC1CCc2c(C(=O)Nc3ccccn3)csc2C1 (stereo not drawn)	33	i	i	i	8.3*	i	i	i	i	i
C/C(=N\OCC(=O)Nc1ccccc1C(=O)O)c1cccs1	10	i	i	i	i	i	.	.	.	.
CC(C)(CC(=O)O)CC(=O)NNc1ncccc1C#N	48	i	i	i	i	i	.	.	.	.
CN1CCN(C2CCN(c3cccc(Cl)c3)CC2)CC1CCO (stereo not drawn)	.	i	i	i	i	i	.	.	.	.
c1ccc2cc(OCCOCCOc3ccc4ccccc4c3)ccc2c1	15	i	i	i	13*	i	i	i	i	i
CCCCCOc1ccc(/C(C)=N/NC2=NCCN2)cc1	9	i	i	i	i	i	.	.	.	.
CC1CCN(S(=O)C23CC4CC(CC(C4)C2)C3)CC1 (stereo not drawn)	1	i	i	i	i	i	.	.	.	.
Cc1cc(/C=C2\Cc3ccccc3C2=O)c(C)n1-c1ccccc1	-2	i	i	i	25*	i	i	i	i	i
NCCCC[C@H]1CN=C(N)N1CCc1cccc2ccccc12	.	i	i	i	33*	i	i	i	i	i
COCCCNC(=O)C1CCC(CNS(=O)(=O)c2ccc(Cl)cc2)CC1 (stereo not drawn)	20	i	i	i	i	i	.	.	.	.
CCCCC(=O)NC(=S)Nc1c(C)cc(Br)cc1C	-1	i	i	i	9.3*	i	i	i	i	i
CC(=Nc1ccc(Br)cc1)c1sc2ccccc2c1O	4	i	i	i	i	i	.	.	.	.
SMILES	PHOSPHO1 inh	MrgX1 antag	RGS4 act	MrgX1 agonist	MrgX1 allo act	RGS4 block	MrgX1 allo conf	HEK293 Ca flux	HEK293 Ca counter	HEK293 Ca cntr2	others
COCC(C)NC(=S)Nc1ccccc1[N+](=O)[O-] (stereo not drawn)	16	i	i	i	i	i	.	.	.	.
Cc1ccc2nc(SC(C)C(=O)N3CCOCC3)[nH]c2c1 (stereo not drawn)	-1	i	i	i	7.3*	i	i	i	i	i
COC(=O)C(C)NC(=O)c1cn(-c2ccccc2OC)c(=O)c2ccccc12 (stereo not drawn)	.	i	i	i	i	i	.	.	.	.
COc1ccc(C(=O)NCC(=O)OCC(=O)c2ccc3c(c2)NC(=O)CO3)cc1	-7	i	i	i	7.6*	i	i	i	48*	i
Cc1ccc(OCc2n[nH]c(=S)n2-c2ccccc2)cc1C	-13	i	i	i	8.7*	i	i	i	i	i
CCn1c(/C=C/c2ccccc2)nc2ccccc2c1=O	37	i	i	i	7.7*	i	i	i	i	i
CC(=O)n1nc(-c2ccccc2)nc1NCc1cccs1	23	i	i	i	i	i	.	.	.	.
CCCCc1nc2sc3c(=O)n(N)cnc3c2c2c1CCC2	47	i	i	i	i	i	.	.	.	.
CC(CCc1ccc(O)cc1)NC1c2ccccc2-c2ccccc21 (stereo not drawn)	-3	i	i	i	7.1*	i	i	i	i	i
COc1ccc(N(C)S(=O)(=O)c2ccc3c(c2)NC(=O)CO3)c(OC)c1	48	i	i	i	7*	i	i	i	i	i
Cc1ccc(C(=O)Nc2ncnc3sc4c(c23)CCCCC4)cc1	18	i	i	i	6.7*	i	8.1%*	i	i	i
